ChEMBL document CHEMBL5058577, “EUbOPEN Chemogenomics Library 2 (Multiplex)” (2022)

Test system: U2OS
Experiment: Multiplex assay against U2OS
Type: toxicity, cell-based
Details: human
Summary of the method: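 Cells stained live at seeding with Hoechst33342, BioTracker Green Microtubule Cytoskeleton Dye, MitoTracker Red and Annexin V Alexa Fluor 680 were imaged on a CQ1 microscope at 37°C and 5% CO2 after compound addition. Their classification by CellPathfinder machine-learning gating ran from Hoechst high-intensity objects versus normal cells, to healthy, pyknosed or fragmented nuclei among normal cells, to mitotic or apoptotic among pyknosed cells. Tubulin, mitochondrial-mass and membrane-permeability phenotypes are per cents of healthy-nucleus cells.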

[1] = 12 h, 1 µM, compound concentration 1 uM, replicate 1
[2] = 12 h, 1 µM, compound concentration 1 uM, replicate 2
[3] = 12 h, 10 µM, compound concentration 10 uM, replicate 1
[4] = 12 h, 10 µM, compound concentration 10 uM, replicate 2
[5] = 24 h, 1 µM, compound concentration 1 uM, replicate 1
[6] = 24 h, 1 µM, compound concentration 1 uM, replicate 2
[7] = 24 h, 10 µM, compound concentration 10 uM, replicate 1
[8] = 24 h, 10 µM, compound concentration 10 uM, replicate 2
[9] = 48 h, 1 µM, compound concentration 1 uM, replicate 1
[10] = 48 h, 1 µM, compound concentration 1 uM, replicate 2
[11] = 48 h, 10 µM, compound concentration 10 uM, replicate 1
[12] = 48 h, 10 µM, compound concentration 10 uM, replicate 2

Question: How did the “Population Apoptotic (%)” value [1] turn out when `CCc1cc2cc(NS(=O)(=O)c3ccc(C#N)cc3)ccc2n(CC)c1=O` was run?
Answer: 88%

Question: And the “Population Fragmented Nuclei (%)” value [1]?
Answer: 30%

Question: And the “Population Healthy Nuclei (%)” value [1]?
Answer: 60%

Question: What about the “Population Hoechst High Intensity Objects (%)” value [1] of the same compound?
Answer: 3%

Question: And the “Population Membrane Permeable-Phenotype (%)” value [1]?
Answer: 4%

Question: And the “Population Mitochondria Different-Phenotype (%)” value [1]?
Answer: 2%

Question: What about the “Population Mitotic Cells (%)” value [1] of the same compound?
Answer: 11%

Question: And the “Population Normal (%)” value [1]?
Answer: 96%

Question: What about the “Population Pyknosed Nuclei (%)” value [1] of the same compound?
Answer: 9%

Question: And the “Population Tubulin-Different-Phenotype (%)” value [1]?
Answer: 2%

Question: What about the “Total Cell Count” value [1] of the same compound?
Answer: 286

Question: And the “Population Apoptotic (%)” value [2]?
Answer: 100%

Question: What about the “Population Fragmented Nuclei (%)” value [2] of the same compound?
Answer: 26%

Question: What about the “Population Healthy Nuclei (%)” value [2] of the same compound?
Answer: 70%

Question: And the “Population Hoechst High Intensity Objects (%)” value [2]?
Answer: 1%

Question: And the “Population Membrane Permeable-Phenotype (%)” value [2]?
Answer: 8%

Question: And the “Population Mitotic Cells (%)” value [2]?
Answer: 0%

Question: And the “Population Normal (%)” value [2]?
Answer: 98%

Question: What about the “Population Pyknosed Nuclei (%)” value [2] of the same compound?
Answer: 3%

Question: And the “Population Tubulin-Different-Phenotype (%)” value [2]?
Answer: 7%

Question: What about the “Total Cell Count” value [2] of the same compound?
Answer: 113

Question: What about the “Population Apoptotic (%)” value [3] of the same compound?
Answer: 66%

Question: What about the “Population Fragmented Nuclei (%)” value [3] of the same compound?
Answer: 28%

Question: And the “Population Healthy Nuclei (%)” value [3]?
Answer: 64%

Question: What about the “Population Hoechst High Intensity Objects (%)” value [3] of the same compound?
Answer: 2%

Question: What about the “Population Membrane Permeable-Phenotype (%)” value [3] of the same compound?
Answer: 9%

Question: What about the “Population Mitochondria Different-Phenotype (%)” value [3] of the same compound?
Answer: 3%

Question: And the “Population Mitotic Cells (%)” value [3]?
Answer: 33%

Question: What about the “Population Normal (%)” value [3] of the same compound?
Answer: 97%

Question: And the “Population Pyknosed Nuclei (%)” value [3]?
Answer: 6%

Question: And the “Population Tubulin-Different-Phenotype (%)” value [3]?
Answer: 4%

Question: What about the “Total Cell Count” value [3] of the same compound?
Answer: 220

Question: What about the “Population Apoptotic (%)” value [4] of the same compound?
Answer: 87%

Question: And the “Population Fragmented Nuclei (%)” value [4]?
Answer: 13%

Question: What about the “Population Healthy Nuclei (%)” value [4] of the same compound?
Answer: 80%

Question: What about the “Population Membrane Permeable-Phenotype (%)” value [4] of the same compound?
Answer: 6%

Question: And the “Population Mitotic Cells (%)” value [4]?
Answer: 12%

Question: What about the “Population Pyknosed Nuclei (%)” value [4] of the same compound?
Answer: 5%

Question: What about the “Total Cell Count” value [4] of the same compound?
Answer: 139

Question: And the “Population Apoptotic (%)” value [5]?
Answer: 85%

Question: What about the “Population Fragmented Nuclei (%)” value [5] of the same compound?
Answer: 29%

Question: And the “Population Healthy Nuclei (%)” value [5]?
Answer: 61%

Question: What about the “Population Hoechst High Intensity Objects (%)” value [5] of the same compound?
Answer: 2%

Question: And the “Population Membrane Permeable-Phenotype (%)” value [5]?
Answer: 9%

Question: What about the “Population Mitochondria Different-Phenotype (%)” value [5] of the same compound?
Answer: 2%

Question: And the “Population Mitotic Cells (%)” value [5]?
Answer: 14%

Question: What about the “Population Normal (%)” value [5] of the same compound?
Answer: 97%

Question: What about the “Population Pyknosed Nuclei (%)” value [5] of the same compound?
Answer: 8%

Question: What about the “Population Tubulin-Different-Phenotype (%)” value [5] of the same compound?
Answer: 6%

Question: And the “Total Cell Count” value [5]?
Answer: 335

Question: What about the “Population Apoptotic (%)” value [6] of the same compound?
Answer: 88%

Question: And the “Population Fragmented Nuclei (%)” value [6]?
Answer: 16%

Question: And the “Population Healthy Nuclei (%)” value [6]?
Answer: 75%

Question: What about the “Population Hoechst High Intensity Objects (%)” value [6] of the same compound?
Answer: 1%

Question: What about the “Population Membrane Permeable-Phenotype (%)” value [6] of the same compound?
Answer: 7%

Question: And the “Population Mitochondria Different-Phenotype (%)” value [6]?
Answer: 7%

Question: And the “Population Mitotic Cells (%)” value [6]?
Answer: 11%

Question: And the “Population Normal (%)” value [6]?
Answer: 98%

Question: And the “Population Pyknosed Nuclei (%)” value [6]?
Answer: 7%

Question: And the “Population Tubulin-Different-Phenotype (%)” value [6]?
Answer: 3%

Question: And the “Total Cell Count” value [6]?
Answer: 126

Question: What about the “Population Apoptotic (%)” value [7] of the same compound?
Answer: 95%

Question: And the “Population Fragmented Nuclei (%)” value [7]?
Answer: 23%

Question: And the “Population Healthy Nuclei (%)” value [7]?
Answer: 67%

Question: What about the “Population Hoechst High Intensity Objects (%)” value [7] of the same compound?
Answer: 3%

Question: And the “Population Membrane Permeable-Phenotype (%)” value [7]?
Answer: 4%

Question: What about the “Population Mitochondria Different-Phenotype (%)” value [7] of the same compound?
Answer: 2%

Question: What about the “Population Mitotic Cells (%)” value [7] of the same compound?
Answer: 4%

Question: And the “Population Normal (%)” value [7]?
Answer: 96%

Question: And the “Population Pyknosed Nuclei (%)” value [7]?
Answer: 9%

Question: What about the “Population Tubulin-Different-Phenotype (%)” value [7] of the same compound?
Answer: 1%

Question: What about the “Total Cell Count” value [7] of the same compound?
Answer: 263

Question: And the “Population Apoptotic (%)” value [8]?
Answer: 80%

Question: What about the “Population Fragmented Nuclei (%)” value [8] of the same compound?
Answer: 14%

Question: And the “Population Healthy Nuclei (%)” value [8]?
Answer: 79%

Question: And the “Population Membrane Permeable-Phenotype (%)” value [8]?
Answer: 6%

Question: What about the “Population Mitotic Cells (%)” value [8] of the same compound?
Answer: 20%

Question: What about the “Population Pyknosed Nuclei (%)” value [8] of the same compound?
Answer: 6%

Question: What about the “Population Tubulin-Different-Phenotype (%)” value [8] of the same compound?
Answer: 2%

Question: What about the “Total Cell Count” value [8] of the same compound?
Answer: 159

Question: What about the “Population Apoptotic (%)” value [9] of the same compound?
Answer: 89%

Question: And the “Population Fragmented Nuclei (%)” value [9]?
Answer: 21%

Question: And the “Population Healthy Nuclei (%)” value [9]?
Answer: 70%

Question: What about the “Population Hoechst High Intensity Objects (%)” value [9] of the same compound?
Answer: 2%

Question: And the “Population Membrane Permeable-Phenotype (%)” value [9]?
Answer: 6%

Question: And the “Population Mitochondria Different-Phenotype (%)” value [9]?
Answer: 3%

Question: And the “Population Mitotic Cells (%)” value [9]?
Answer: 10%

Question: And the “Population Normal (%)” value [9]?
Answer: 97%

Question: And the “Population Pyknosed Nuclei (%)” value [9]?
Answer: 8%

Question: What about the “Population Tubulin-Different-Phenotype (%)” value [9] of the same compound?
Answer: 2%

Question: What about the “Total Cell Count” value [9] of the same compound?
Answer: 450

Question: And the “Population Apoptotic (%)” value [10]?
Answer: 84%

Question: And the “Population Fragmented Nuclei (%)” value [10]?
Answer: 19%

Question: And the “Population Healthy Nuclei (%)” value [10]?
Answer: 73%

Question: What about the “Population Hoechst High Intensity Objects (%)” value [10] of the same compound?
Answer: 3%

Question: And the “Population Mitochondria Different-Phenotype (%)” value [10]?
Answer: 5%

Question: What about the “Population Mitotic Cells (%)” value [10] of the same compound?
Answer: 15%

Question: What about the “Population Normal (%)” value [10] of the same compound?
Answer: 96%

Question: What about the “Population Pyknosed Nuclei (%)” value [10] of the same compound?
Answer: 6%

Question: And the “Population Tubulin-Different-Phenotype (%)” value [10]?
Answer: 3%

Question: What about the “Total Cell Count” value [10] of the same compound?
Answer: 192

Question: What about the “Population Apoptotic (%)” value [11] of the same compound?
Answer: 88%

Question: And the “Population Fragmented Nuclei (%)” value [11]?
Answer: 18%

Question: And the “Population Healthy Nuclei (%)” value [11]?
Answer: 72%

Question: And the “Population Hoechst High Intensity Objects (%)” value [11]?
Answer: 3%

Question: What about the “Population Membrane Permeable-Phenotype (%)” value [11] of the same compound?
Answer: 6%

Question: What about the “Population Mitochondria Different-Phenotype (%)” value [11] of the same compound?
Answer: 2%

Question: And the “Population Mitotic Cells (%)” value [11]?
Answer: 11%

Question: And the “Population Normal (%)” value [11]?
Answer: 96%

Question: And the “Population Pyknosed Nuclei (%)” value [11]?
Answer: 9%

Question: What about the “Population Tubulin-Different-Phenotype (%)” value [11] of the same compound?
Answer: 3%

Question: What about the “Total Cell Count” value [11] of the same compound?
Answer: 387

Question: What about the “Population Apoptotic (%)” value [12] of the same compound?
Answer: 96%

Question: What about the “Population Fragmented Nuclei (%)” value [12] of the same compound?
Answer: 15%

Question: And the “Population Healthy Nuclei (%)” value [12]?
Answer: 73%

Question: What about the “Population Hoechst High Intensity Objects (%)” value [12] of the same compound?
Answer: 2%

Question: And the “Population Membrane Permeable-Phenotype (%)” value [12]?
Answer: 8%

Question: What about the “Population Mitochondria Different-Phenotype (%)” value [12] of the same compound?
Answer: 3%

Question: And the “Population Mitotic Cells (%)” value [12]?
Answer: 3%

Question: What about the “Population Normal (%)” value [12] of the same compound?
Answer: 97%

Question: What about the “Population Pyknosed Nuclei (%)” value [12] of the same compound?
Answer: 11%

Question: And the “Population Tubulin-Different-Phenotype (%)” value [12]?
Answer: 7%

Question: And the “Total Cell Count” value [12]?
Answer: 248
